Laboratory results from publication PMC2774623 (Biochemistry, 2008).

Molecular target: CK2α catalytic subunit
Test: SPR
Type: binding, human
Settings: for kd (s^−1) × 10^−3: SPR BIAcoreX, CK2α coupled to CM5 chip, 25 °C, HBS pH 7.4, Langmuir 1:1 model; for association constant ka (as printed in text): SPR, binding to CK2α, unit not given
Summary of the method: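 Recombinant human CK2α, expressed in E. coli, amine-coupled to a CM5 chip (1600 RU). Mouse NBD1 analyte, wild type or ΔF508, at 15 μM, flowed at 10 μL/min, 25 °C, in HBS (10 mM Hepes pH 7.4, 150 mM NaCl, 3 mM EDTA, 0.005% P20). Blank-surface response subtracted; rate constants fitted to a 1:1 binding model.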

kd (s^−1) × 10^−3 | association constant ka (as printed in text) | Molecule
0.335 s^−1 × 10^−3 | 0.135 × 10^3 | NBD1 wt: purified wild-type recombinant murine NBD1 of CFTR (spanning sequence 389−673) (protein) TTGIIMENVTAFWEEGFGELLEKVQQSNGDRKHSSDENNVSFSHLCLVGNPVLKNINLNIEKGEMLAITGSTGSGKTSLLMLILGELEASEGIIKHSGRVSFCSQFSWIMPGTIKENIIFGVSYDEYRYKSVVKACQLQQDITKFAEQDNTVLGEGGVTLSGGQRARISLARAVYKDADLYLLDSPFGYLDVFTEEQVFESCVCKLMANKTRILVTSKMEHLRKADKILILHQGSSYFYGTFSELQSLRPDFSSKLMGYDTFDQFTEERRSSILTETLRRFSVDD
0.0877 s^−1 × 10^−3 | 0.96 × 10^3 | NBD1 ΔF508: purified ΔF508 mutated recombinant murine NBD1 of CFTR (spanning sequence 389−673) (protein) TTGIIMENVTAFWEEGFGELLEKVQQSNGDRKHSSDENNVSFSHLCLVGNPVLKNINLNIEKGEMLAITGSTGSGKTSLLMLILGELEASEGIIKHSGRVSFCSQFSWIMPGTIKENIIGVSYDEYRYKSVVKACQLQQDITKFAEQDNTVLGEGGVTLSGGQRARISLARAVYKDADLYLLDSPFGYLDVFTEEQVFESCVCKLMANKTRILVTSKMEHLRKADKILILHQGSSYFYGTFSELQSLRPDFSSKLMGYDTFDQFTEERRSSILTETLRRFSVDD
